Source: PubChem
The list is not random: actives were taken first. Their share in the collection is about 2.8%.
NPY-Y2 PAM-ag – potentiators or agonists of human neuropeptide Y receptor Y2 | cells expressing NPY-Y2, potentiator/agonist read-out | activation, % at 3.6 µM | P49146 | AID 1359 | 220,000 compounds, 0.45% hits; in the data active = activation above about 27%;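 also: cells stimulated with NPY near EC25 plus isoproterenol at EC100; 0% = vehicle plus submaximal agonist and 100% = vehicle plus saturating agonist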
Target sequence (P49146 whole entry, looked up): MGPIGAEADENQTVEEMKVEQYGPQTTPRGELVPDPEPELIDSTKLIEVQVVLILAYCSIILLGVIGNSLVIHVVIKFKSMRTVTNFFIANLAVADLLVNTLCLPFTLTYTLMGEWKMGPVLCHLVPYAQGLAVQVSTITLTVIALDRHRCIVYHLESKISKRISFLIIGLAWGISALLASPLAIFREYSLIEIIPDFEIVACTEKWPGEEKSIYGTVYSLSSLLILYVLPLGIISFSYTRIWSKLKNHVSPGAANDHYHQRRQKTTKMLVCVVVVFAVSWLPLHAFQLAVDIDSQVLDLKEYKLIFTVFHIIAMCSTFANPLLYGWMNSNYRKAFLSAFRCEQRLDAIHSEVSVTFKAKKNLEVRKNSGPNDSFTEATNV
NPY-Y2 antag – antagonists of human neuropeptide Y receptor Y2. P49146. NPY-Y2 expressing cells, antagonist mode. inhibition, % at 2.7 µM. 140,000 compounds, 0.99% hits; in the data active = inhibition above about 17%;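 also: 0% = vehicle with agonist challenge and 100% = reference antagonist with challenge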
NPY1 pot ag – potentiates or activates human NPY-Y1 receptor; NPY-Y1 expressing cells, potentiator/agonist activation; P25929; AID 1304; 220,000 compounds, 0.37% hits; activation, % at 3.6 µM; in the data active = activation above about 33%, passing the limit was not always enough;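 also: cells stimulated with NPY at EC10 then isoproterenol at EC100; 0% = low agonist plus stimulus and 100% = saturating agonist plus stimulus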
NPY Y1 blocker – antagonists of human neuropeptide Y receptor Y1; HEK293-CNG Y1 cells, membrane potential fluorescence; NPY at EC95, then isoproterenol; inhibition, % at 3.6 µM; 200,000 compounds, 1% hits;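 active = inhibition above the campaign mean inhibition of all tested compounds plus 3 SD, cut at about 20% in these data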;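 also: 0% = DMSO wells given NPY plus isoproterenol and 100% = isoproterenol alone without NPY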
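Assay system: HEK293 Y1/CNG channel cell line; Doses: single compound dose of 3.6 µM, 0.4% DMSO; Timing: dye 3 h, compound 60 min room temperature, stimulation 45 min; Technique: Membrane-potential fluorescent dye readout; Measure: % inhibition of NPY effect.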
Measles CPE – protection of cells from measles virus | Measles virus-infected cells, CPE protection, absorbance | protection (pct of control), % at 4 µM | 140,000 compounds, 1.5% hits; in the data active = protection mostly above about 24%, no sharp cut-off; inactive = mostly below about 26%
Rad51 HR inh – Rad51 (human) homologous recombination inhibition; inhibition, % at 10 µM; hRad51 DNA strand exchange, fluorescence dequenching; 200,000 compounds, 0.085% hits;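 active = inhibition above 40% at the single screening dose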;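 also: 0% = DMSO control wells and 100% = blanks with heterologous ssDNA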
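material = hRad51 filaments on single-stranded DNA | reagent = Donor/quencher-labelled 47-bp dsDNA substrate | compound = 10 µM final, single point | schedule = strand-exchange reaction 15 min at room temperature | measured by = fluorescein emission 520 nm, excitation 485 nm | read-out basis = % inhibition versus plate control and blank means | benchmarks = plate controls and plate blanks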
The depositor's hits bear a star.

`CCC(C)(C(=O)NC1CCCC1)N(C(=O)c1ccccn1)c1ccccc1` (centres undefined) gave NPY-Y2 PAM-ag 6.2, NPY-Y2 antag 7.2, NPY1 pot ag -2.6, NPY Y1 blocker 6.3, Measles CPE 11.0 and Rad51 HR inh 0.0.
Screening CN1CCN(c2ccc(S(=O)(=O)N3CCCCC3)cc2NC(=O)c2ccc3ccccc3c2)CC1 returned NPY-Y2 PAM-ag -8.4, NPY-Y2 antag 6.3, NPY1 pot ag -40.8, NPY Y1 blocker 2.1, Measles CPE 13.0 and Rad51 HR inh 6.3.
CC1CCC(C(C)C)C(OC(=O)C[n+]2cc(-c3ccc(Cl)cc3)n3c2CCC3)C1 (centres undefined) was read as NPY-Y2 PAM-ag -10.5 and NPY1 pot ag -30.1.
For COc1cccc(OC)c1C(=O)NN1CCCCC1 the results were NPY-Y2 PAM-ag 2.2, NPY-Y2 antag 0.7, NPY1 pot ag 14.6, NPY Y1 blocker 6.7 and Measles CPE 35.3*.
Cc1nc2c3cc(F)ccc3n(Cc3ccc(F)cc3)c2s1 was read as NPY-Y2 PAM-ag -9.9, NPY-Y2 antag 17.6*, NPY1 pot ag -35.0, NPY Y1 blocker 27.3* and Measles CPE 14.8.
`CC1CCC(C(C)C)C(OC(=O)Cn2c(-c3ccc(F)cc3)[n+](C)c3ccccc32)C1` (centres undefined) gave NPY-Y2 PAM-ag -11.2, NPY-Y2 antag 46.2*, NPY1 pot ag -47.3, NPY Y1 blocker 61.5*, Measles CPE 4.2 and Rad51 HR inh 5.5.
Screening Cc1cccc(OCCn2c(-c3ccco3)nc3ccccc32)c1 returned NPY-Y2 PAM-ag -11.3, NPY-Y2 antag 20.3*, NPY1 pot ag -49.7, NPY Y1 blocker 26.2*, Measles CPE 3.7 and Rad51 HR inh 1.1.
`FC(F)(F)c1cccc(NC(=S)NNC(=S)Nc2ccc(Cl)cc2)c1` gave NPY-Y2 PAM-ag 44.8*, NPY1 pot ag 73.8* and Rad51 HR inh 4.6.
For c1ccc2c(c1)nnn2-c1ncnc2sc3c(c12)CCCC3 the results were NPY-Y2 PAM-ag -23.0, NPY-Y2 antag 5.6, NPY1 pot ag -18.4, NPY Y1 blocker 7.8, Measles CPE 1.2 and Rad51 HR inh -2.5.
`CCOc1ccc(C(=S)N2CCN(C)CC2)cc1` gave NPY-Y2 PAM-ag -6.3, NPY1 pot ag -10.2, NPY Y1 blocker 4.6 and Rad51 HR inh 30.4.
Screening N#C/C(=C1\CCCN1)c1ccc2ccccc2n1 returned NPY-Y2 PAM-ag 2.3, NPY-Y2 antag -2.1, NPY1 pot ag -13.7, NPY Y1 blocker 7.4, Measles CPE 18.3* and Rad51 HR inh 5.7.
`CSc1nccc(-c2cc(Cl)sc2Cl)n1` gave NPY-Y2 PAM-ag -6.5, NPY-Y2 antag 0.1, NPY1 pot ag 4.4, NPY Y1 blocker 0.0 and Measles CPE 19.5*.
`CC(C)NC(=O)C(Sc1ccccc1)c1ccccc1` (centres undefined) gave NPY-Y2 PAM-ag 7.5, NPY-Y2 antag 3.5, NPY1 pot ag -11.4, NPY Y1 blocker -4.0, Measles CPE 29.7* and Rad51 HR inh -1.7.
`Nc1nc(CN2CCN(c3cccc(Cl)c3)CC2)nc(N2CCCc3ccccc32)n1` gave NPY-Y2 PAM-ag -37.1, NPY-Y2 antag 16.2, NPY1 pot ag -59.3, NPY Y1 blocker 12.7, Measles CPE 11.4 and Rad51 HR inh 11.1.
Screening CC1=NNC(=O)/C1=C\c1cn(-c2ccccc2)nc1-c1ccccc1 returned NPY-Y2 PAM-ag 14.3, NPY1 pot ag 13.8, NPY Y1 blocker -3.9 and Rad51 HR inh -2.8.
Screening COc1ccc(C)cc1N(C(=O)COc1cccc(F)c1)c1nc2ccccc2s1 returned NPY-Y2 PAM-ag 5.2, NPY-Y2 antag 7.0, NPY1 pot ag 6.8, NPY Y1 blocker 3.0, Measles CPE 18.7 and Rad51 HR inh 3.3.
Cc1ccccc1NC1=C(C(=O)c2ccccc2)N(C)S(=O)(=O)c2ccccc21 was read as NPY-Y2 PAM-ag -23.2, NPY-Y2 antag 0.5, NPY1 pot ag -1.1, NPY Y1 blocker 1.2, Measles CPE 2.7 and Rad51 HR inh 5.8.
For CC1CCN(C2=C(NS(=O)(=O)c3ccccc3)C(=O)c3ccccc3C2=O)CC1 the results were NPY-Y2 PAM-ag 77.5* and NPY1 pot ag 95.4*.
